Measured values: ChEMBL document CHEMBL1144800, “Synthesis and antimicrobial properties of monensin A esters” (2008)
≈ marks a conversion by molar mass, not a printed value. Calls of active or inactive are those of the source. The calls are words filed in the database; no cut-off is given here.

Experiments:
Candida albicans [1] = assay: Antifungal activity against Candida albicans ATCC 10231 at 25 ug/disc after 24 hrs by disc diffusion assay; type: functional; settings: ATCC 10231, 24 h, read-out: IZ
Outline: (§1)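 Disc diffusion per CLSI on RPMI agar with 2% glucose. Sterile 9 mm filter-paper discs were loaded at 25 µg per disc, dried, and placed on the agar surface. Plates were incubated at 35 °C, and the diameter of the growth-inhibition zone was read.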

Candida parapsilosis [2] = assay: Antifungal activity against Candida parapsilosis ATCC 22019 after 24 hrs by serial agar dilution method; type: functional; settings: Lodderomyces parapsilosis, ATCC 22019, 24 h
Outline: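 Twofold serial agar dilution per CLSI on RPMI agar with 2% glucose. Agents were dissolved in DMSO and tested at 3.125–400 µg/ml in the solid medium, with a DMSO control. Final inoculum was 10^4 CFU/mL.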

Candida albicans [3] = assay: Antifungal activity against Candida albicans ATCC 90028 at 25 ug/disc after 24 hrs by disc diffusion assay; type: functional; settings: ATCC 90028, 24 h, read-out: IZ; outline: as §1
Candida parapsilosis [4] = assay: Antifungal activity against Candida parapsilosis ATCC 22019 at 25 ug/disc after 24 hrs by disc diffusion assay; type: functional; settings: Lodderomyces parapsilosis, ATCC 22019, 24 h; read-out: IZ; outline: as §1
[5] = tested on: Staphylococcus epidermidis; assay: Antibacterial activity against Staphylococcus epidermidis ATCC 12228 at 400 ug/disc after 18 hrs by disc diffusion assay; type: functional; settings: ATCC 12228, 18 h, read-out: IZ
Outline: (§2)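 Disc diffusion on Mueller–Hinton II agar per CLSI guidelines. Compound in ethanol applied to 9 mm filter paper discs at 400 µg per disc, then dried and placed on the agar surface. Growth inhibition zone diameter read after 18 h at 35 °C.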

[6] = tested on: Staphylococcus epidermidis; assay: Antibacterial activity against Staphylococcus epidermidis ATCC 12228 after 18 hrs by serial agar dilution method; type: functional; settings: ATCC 12228, 18 h
Outline: (§3)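 MIC by twofold serial agar dilution in Mueller–Hinton II agar per CLSI, run only for compounds that gave an inhibition zone in disc assay. Compounds dissolved in DMSO, tested at 3.125–400 µg/ml in agar. Final inoculum 10^4 CFU/ml. […] DMSO control included.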

Bacillus subtilis [7] = assay: Antibacterial activity against Bacillus subtilis ATCC 6633 at 400 ug/disc after 18 hrs by disc diffusion assay; type: functional; settings: ATCC 6633, 18 h, read-out: IZ; outline: as §2
Bacillus subtilis [8] = assay: Antibacterial activity against Bacillus subtilis ATCC 6633 after 18 hrs by serial agar dilution method; type: functional; settings: ATCC 6633, 18 h; outline: as §3
Bacillus cereus [9] = assay: Antibacterial activity against Bacillus cereus ATCC 11778 at 400 ug/disc after 18 hrs by disc diffusion assay; type: functional; settings: ATCC 11778, 18 h, read-out: IZ; outline: as §2
Bacillus cereus [10] = assay: Antibacterial activity against Bacillus cereus ATCC 11778 after 18 hrs by serial agar dilution method; type: functional; settings: ATCC 11778, 18 h; outline: as §3
Enterococcus hirae [11] = assay: Antibacterial activity against Enterococcus hirae ATCC 10541 at 400 ug/disc after 18 hrs by disc diffusion assay; type: functional; settings: ATCC 10541, 18 h, read-out: IZ; outline: as §2
Enterococcus hirae [12] = assay: Antibacterial activity against Enterococcus hirae ATCC 10541 after 18 hrs by serial agar dilution method; type: functional; settings: ATCC 10541, 18 h
Outline: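 Twofold serial agar dilution MIC in Mueller–Hinton II agar (CLSI), run only for compounds that gave an inhibition zone in disc assay. DMSO solutions tested at 3.125–400 µg/ml in agar. Final inoculum 10^5 CFU/ml. Read after 18 h at 35 °C. DMSO control included.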

Micrococcus luteus [13] = assay: Antibacterial activity against Micrococcus luteus ATCC 9341 at 400 ug/disc after 18 hrs by disc diffusion assay; type: functional; settings: ATCC 9341, 18 h, read-out: IZ; outline: as §2
Micrococcus luteus [14] = assay: Antibacterial activity against Micrococcus luteus ATCC 9341 after 18 hrs by serial agar dilution method; type: functional; settings: ATCC 9341, 18 h; outline: as §3
Micrococcus luteus [15] = assay: Antibacterial activity against Micrococcus luteus ATCC 10240 at 400 ug/disc after 18 hrs by disc diffusion assay; type: functional; settings: ATCC 10240, 18 h, read-out: IZ; outline: as §2
Micrococcus luteus [16] = assay: Antibacterial activity against Micrococcus luteus ATCC 10240 after 18 hrs by serial agar dilution method; type: functional; settings: ATCC 10240, 18 h; outline: as §3
Escherichia coli [17] = assay: Antibacterial activity against Escherichia coli ATCC 10538 at 400 ug/disc after 18 hrs by disc diffusion assay; type: functional, organism-based; outline: as §2
Escherichia coli [18] = assay: Antibacterial activity against Escherichia coli ATCC 25922 at 400 ug/disc after 18 hrs by disc diffusion assay; type: functional, organism-based; outline: as §2
Proteus vulgaris = assay: Antibacterial activity against Proteus vulgaris NCTC 4635 at 400 ug/disc after 18 hrs by disc diffusion assay; type: functional, organism-based; outline: as §2
Pseudomonas aeruginosa [19] = assay: Antibacterial activity against Pseudomonas aeruginosa ATCC 15442 at 400 ug/disc after 18 hrs by disc diffusion assay; type: functional, organism-based; outline: as §2
Pseudomonas aeruginosa [20] = assay: Antibacterial activity against Pseudomonas aeruginosa NCTC 6749 at 400 ug/disc after 18 hrs by disc diffusion assay; type: functional, organism-based; outline: as §2
Pseudomonas aeruginosa [21] = assay: Antibacterial activity against Pseudomonas aeruginosa ATCC 27853 at 400 ug/disc after 18 hrs by disc diffusion assay; type: functional, organism-based; outline: as §2
[22] = tested on: Bordetella bronchiseptica; assay: Antibacterial activity against Bordetella bronchiseptica ATCC 4617 at 400 ug/disc after 18 hrs by disc diffusion assay; type: functional, organism-based; outline: as §2
Candida albicans [23] = assay: Antifungal activity against Candida albicans ATCC 10231 at 400 ug/disc after 24 hrs by disc diffusion assay; type: functional; settings: ATCC 10231, 24 h, read-out: IZ
Outline: (§4)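 Disc diffusion on RPMI agar with 2% glucose per CLSI guidelines. Discs 9 mm filter paper, loaded from ethanol solution with 400 µg compound, dried before placing on the agar. Inhibition zone diameter read after incubation at 35 °C. Fluconazole control at 25 µg per disc.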

Candida albicans [24] = assay: Antifungal activity against Candida albicans ATCC 10231 after 24 hrs by serial agar dilution method; type: functional; settings: ATCC 10231, 24 h
Outline: (§5)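 Yeast MIC by twofold serial agar dilution on RPMI agar with 2% glucose (CLSI), run only for compounds that gave an inhibition zone in disc assay. Compounds in DMSO, 3.125–400 µg/ml in agar. Final inoculum 10^4 CFU/ml. […] Fluconazole and DMSO controls included.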

Candida albicans [25] = assay: Antifungal activity against Candida albicans ATCC 90028 at 400 ug/disc after 24 hrs by disc diffusion assay; type: functional; settings: ATCC 90028, 24 h, read-out: IZ; outline: as §4
Candida albicans [26] = assay: Antifungal activity against Candida albicans ATCC 90028 after 24 hrs by serial agar dilution method; type: functional; settings: ATCC 90028, 24 h; outline: as §5
Escherichia coli [27] = assay: Antibacterial activity against Escherichia coli NCTC 8196 at 400 ug/disc after 18 hrs by disc diffusion assay; type: functional, organism-based; outline: as §2
Staphylococcus aureus [28] = assay: Antibacterial activity against Staphylococcus aureus NCTC 4163 at 400 ug/disc after 18 hrs by disc diffusion assay; type: functional; settings: NCTC 4163, 18 h, read-out: IZ; outline: as §2
Staphylococcus aureus [29] = assay: Antibacterial activity against Staphylococcus aureus NCTC 4163 after 18 hrs by serial agar dilution method; type: functional; settings: NCTC 4163, 18 h; outline: as §3
Staphylococcus aureus [30] = assay: Antibacterial activity against Staphylococcus aureus ATCC 25923 at 400 ug/disc after 18 hrs by disc diffusion assay; type: functional; settings: ATCC 25923, 18 h, read-out: IZ; outline: as §2
Staphylococcus aureus [31] = assay: Antibacterial activity against Staphylococcus aureus ATCC 25923 after 18 hrs by serial agar dilution method; type: functional; settings: ATCC 25923, 18 h; outline: as §3
Staphylococcus aureus [32] = assay: Antibacterial activity against Staphylococcus aureus ATCC 6538 at 400 ug/disc after 18 hrs by disc diffusion assay; type: functional; settings: ATCC 6538, 18 h, read-out: IZ; outline: as §2
Staphylococcus aureus [33] = assay: Antibacterial activity against Staphylococcus aureus ATCC 6538 after 18 hrs by serial agar dilution method; type: functional; settings: ATCC 6538, 18 h; outline: as §3
Staphylococcus aureus [34] = assay: Antibacterial activity against Staphylococcus aureus ATCC 29213 at 400 ug/disc after 18 hrs by disc diffusion assay; type: functional; settings: ATCC 29213, 18 h, read-out: IZ; outline: as §2
Staphylococcus aureus [35] = assay: Antibacterial activity against Staphylococcus aureus ATCC 29213 after 18 hrs by serial agar dilution method; type: functional; settings: ATCC 29213, 18 h; outline: as §3
Candida parapsilosis [36] = assay: Antifungal activity against Candida parapsilosis ATCC 22019 at 400 ug/disc after 24 hrs by disc diffusion assay; type: functional; settings: Lodderomyces parapsilosis, ATCC 22019, 24 h; read-out: IZ; outline: as §4

## OC(Cn1cncn1)(Cn1cncn1)c1ccc(F)cc1F [FLUCONAZOLE]
Candida albicans [1]
  zone of inhibition at 25 µg/disc: 22 mm
Candida parapsilosis [2]
  MIC: 2 µg/mL (≈ 6.53 µM)
Candida albicans [3]
  zone of inhibition at 25 µg/disc: 32 mm
Candida parapsilosis [4]
  zone of inhibition at 25 µg/disc: 22 mm

## CC[C@@]1([C@@H]2O[C@@H]([C@H]3O[C@@](O)(CO)[C@H](C)C[C@@H]3C)C[C@@H]2C)CC[C@H]([C@]2(C)CC[C@]3(C[C@H](O)[C@@H](C)[C@@H]([C@@H](C)[C@@H](OC)[C@H](C)C(=O)OCCN4CCOCC4)O3)O2)O1
[5]
  zone of inhibition at 400 µg/disc: 24 mm
[6]
  MIC: 12.5 µg/mL (≈ 15.9 µM)
Bacillus subtilis [7]
  zone of inhibition at 400 µg/disc: 27 mm
Bacillus subtilis [8]
  MIC: 6.25 µg/mL (≈ 7.97 µM)
Bacillus cereus [9]
  zone of inhibition at 400 µg/disc: 25 mm
Bacillus cereus [10]
  MIC: 6.25 µg/mL (≈ 7.97 µM)
Enterococcus hirae [11]
  zone of inhibition at 400 µg/disc: 13 mm
Enterococcus hirae [12]
  MIC: 50 µg/mL (≈ 63.8 µM)
Micrococcus luteus [13]
  zone of inhibition at 400 µg/disc: 22 mm
Micrococcus luteus [14]
  MIC: 25 µg/mL (≈ 31.9 µM)
Micrococcus luteus [15]
  zone of inhibition at 400 µg/disc: 18 mm
Micrococcus luteus [16]
  MIC: 12.5 µg/mL (≈ 15.9 µM)
Escherichia coli [17]
  Activity: inactive
Escherichia coli [18]
  Activity: inactive
Proteus vulgaris
  Activity: inactive
Pseudomonas aeruginosa [19]
  Activity: inactive
Pseudomonas aeruginosa [20]
  Activity: inactive
Pseudomonas aeruginosa [21]
  Activity: inactive
[22]
  Activity: inactive
Candida albicans [23]
  zone of inhibition at 400 µg/disc: 18 mm
Candida albicans [24]
  MIC: 200 µg/mL (≈ 255 µM)
Candida albicans [25]
  zone of inhibition at 400 µg/disc: 17 mm
Candida albicans [26]
  MIC: 200 µg/mL (≈ 255 µM)
Escherichia coli [27]
  Activity: inactive
Staphylococcus aureus [28]
  zone of inhibition at 400 µg/disc: 23 mm
Staphylococcus aureus [29]
  MIC: 12.5 µg/mL (≈ 15.9 µM)
Staphylococcus aureus [30]
  zone of inhibition at 400 µg/disc: 20 mm
Staphylococcus aureus [31]
  MIC: 6.25 µg/mL (≈ 7.97 µM)
Staphylococcus aureus [32]
  zone of inhibition at 400 µg/disc: 23 mm
Staphylococcus aureus [33]
  MIC: 12.5 µg/mL (≈ 15.9 µM)
Staphylococcus aureus [34]
  zone of inhibition at 400 µg/disc: 25 mm
Staphylococcus aureus [35]
  MIC: 6.25 µg/mL (≈ 7.97 µM)
Candida parapsilosis [36]
  zone of inhibition at 400 µg/disc: 14 mm
Candida parapsilosis [2]
  MIC: 400 µg/mL (≈ 510 µM)
